The source of these data is PubChem BioAssay.

Activity calls are given as the source filed them.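 Rule for the calls, unless noted: active = viability loss from added drug above about 55%, and viability with drug at most 40%, in both replicates (limit read from the data, passing the limit was not always enough); inconclusive = both conditions met in only one replicate; inactive = neither replicate meets both conditions.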

In general, viability refers to a read-out of living cells in per cent, often relative to untreated cells. By inhibition is commonly meant the drop in the measured response relative to a control, in per cent.

Assay [1] in a line: Her2 expression decrease, cell viability multiplex – SKBR3 breast tumor cells, AlphaScreen, ATP viability, primary screen (AID 461;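 active = Her2 level under about 52% in both replicate screens, with viability over 70% of control, limit read from the data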;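 for Her2 level: lower value means less Her2 protein in the cells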;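 for viability: percent of carrier control wells set as 100% viability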). The conditions noted are these: SKBR3 Her2 protein level, 18-24 h, measured here: SKBR3 viability, ATP luminescence, at 10 µM.
Assay [2] addresses Receptor tyrosine-protein kinase erbB-2 (Homo sapiens) (UniProt P04626). The assay is described as above. The note with it: 18-24 h, at 10 µM, stronger effect = lower value.
The nature of assay [3]: reduced viability of SK-BR-3 breast cancer cells – cell-based, 24 h, human, pilot screen (AID 572;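 active = viability at or below 10% of carrier control in both of two separate runs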;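 note: compound exposure lasted between 18 and 24 h rather than exactly 24 h; 100% = carrier-treated control wells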). The conditions noted are these: SK-BR-3 viability, CellTiter-Glo luminescence, at 10 µM, stronger effect = lower value.
Assay [4] can be described thus: HUVEC growth inhibition – cell-based, human, primary screen (AID 575;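 active = viability at or below 30% in both replicate assays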;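 note: 100% = median of untreated cell wells with 0.1% DMSO on each plate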). The conditions noted are these: HUVEC proliferation, CellTiter-Glo luminescence, 72 h; at 10 µM; stronger effect = lower value. The method, boiled down:
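Timing: 72 h treatment at 37 °C; material: HUVEC primary cells; technique: CellTiter-Glo luminescence measuring cellular ATP; controls: vehicle and MePR control wells; measure: percent of median DMSO-control luminescence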
(In general: ATP-based viability assays read luminescence as a measure of living cells.)

The nature of assay [5]: H69AR cell proliferation blockers – human, duplicate replicates, primary screen (AID 580;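 active = viability at or under a set limit in both replicates, limit being median viability minus 3 SD, cut at about 48% in these data, passing the limit was not always enough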;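 note: 100% = mean luminescence of untreated wells and 0% = no signal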). The conditions noted are these: H69AR lung tumor cells viability, ATP luminescence, 72 h; at 10 µM; stronger effect = lower value.
A short description of assay [6]: MRP1 drug-resistance reversers in H69AR cells – cell-based, doxorubicin co-treatment, pilot screen (AID 601). The note with it: CellTiter-Glo, 72 h, at 10 µM; for differential viability (reversal): stronger effect = higher value.
A short description of assay [7]: yeast transport mutant growth inhibition pilot in 384-well plates, post-Golgi transport modulator project (AID 636; in the data active = inhibition above about 31%). The conditions noted are these: absorbance 615 nm, about 18 h, stronger effect = higher value.
A short description of assay [8]: growth suppression of yeast trafficking mutant, preliminary HTS, modulators of trafficking downstream of Golgi apparatus project, 1536-format plate, OD 615 nm (AID 637; in the data active = inhibition above about 30%). The conditions noted are these: yeast transport mutant growth, absorbance 615 nm, 18 h; stronger effect = higher value.
[9] abbreviates: H69AR cells + 2 uM doxorubicin, measured here: viability with 2 uM doxorubicin, stronger effect = lower value.
The mark [10] stands for this setting: H69AR cells, compound alone cytotoxicity.

Sequence of Receptor tyrosine-protein kinase erbB-2 (Homo sapiens) (P04626 whole entry, looked up): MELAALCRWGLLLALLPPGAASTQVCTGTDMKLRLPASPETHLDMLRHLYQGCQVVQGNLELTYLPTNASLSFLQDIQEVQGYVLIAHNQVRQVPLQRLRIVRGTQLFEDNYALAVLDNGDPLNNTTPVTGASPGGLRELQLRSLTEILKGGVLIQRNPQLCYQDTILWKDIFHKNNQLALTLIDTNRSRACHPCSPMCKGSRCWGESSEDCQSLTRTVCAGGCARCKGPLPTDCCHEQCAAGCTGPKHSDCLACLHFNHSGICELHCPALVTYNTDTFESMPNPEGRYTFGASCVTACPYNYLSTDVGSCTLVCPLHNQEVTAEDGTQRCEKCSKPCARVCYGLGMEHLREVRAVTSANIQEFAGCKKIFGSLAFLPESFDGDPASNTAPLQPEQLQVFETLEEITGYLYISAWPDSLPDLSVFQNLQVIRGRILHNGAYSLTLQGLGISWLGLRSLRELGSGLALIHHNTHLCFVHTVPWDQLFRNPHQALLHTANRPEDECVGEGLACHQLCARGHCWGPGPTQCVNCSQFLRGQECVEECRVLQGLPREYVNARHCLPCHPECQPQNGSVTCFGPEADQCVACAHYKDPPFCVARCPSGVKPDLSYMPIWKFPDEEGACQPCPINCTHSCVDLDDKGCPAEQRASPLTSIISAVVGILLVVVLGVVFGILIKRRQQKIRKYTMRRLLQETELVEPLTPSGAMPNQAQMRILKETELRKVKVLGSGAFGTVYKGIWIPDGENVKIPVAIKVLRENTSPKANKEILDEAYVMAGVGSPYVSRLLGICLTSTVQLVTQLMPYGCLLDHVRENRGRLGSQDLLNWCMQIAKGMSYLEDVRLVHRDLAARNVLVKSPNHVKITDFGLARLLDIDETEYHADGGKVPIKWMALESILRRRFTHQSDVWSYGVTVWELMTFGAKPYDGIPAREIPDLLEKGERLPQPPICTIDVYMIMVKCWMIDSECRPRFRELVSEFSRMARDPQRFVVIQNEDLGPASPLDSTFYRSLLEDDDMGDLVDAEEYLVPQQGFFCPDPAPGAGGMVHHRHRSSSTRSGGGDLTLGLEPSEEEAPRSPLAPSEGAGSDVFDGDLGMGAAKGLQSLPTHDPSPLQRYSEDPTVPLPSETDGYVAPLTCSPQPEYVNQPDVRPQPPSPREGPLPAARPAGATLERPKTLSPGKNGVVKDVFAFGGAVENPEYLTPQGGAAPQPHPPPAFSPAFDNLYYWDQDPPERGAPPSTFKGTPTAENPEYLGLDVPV

Consider `CC(C)(C)OC(=O)N1CC(O)CC1C(=O)OCC(=O)c1ccc(Cl)cc1` (stereo not given), for which the viability is 95% in assay [1]; 95% (inactive) in assay [3]; 109% (inactive) in assay [4]; 84% (inactive) in assay [5]; 90.3% in assay [6] (setting [9]); 84% in assay [6] (setting [10]). For the same molecule, in assay [2], the Her2 level is 91% (inactive). The differential viability (reversal) in assay [6] (H69AR cells + 2 uM doxorubicin) was -6.24% (inactive). The inhibition in assay [7] was -5.68% (inactive); in assay [8] it was 11.5% (inactive).
On to `O=C(CNS(=O)(=O)c1ccc(Br)s1)N1CCN(c2ncccn2)CC1`, for which the viability is 98.5% in assay [1]; 98.5% (inactive) in assay [3]; 122% (inactive) in assay [4]; 94.6% (inactive) in assay [5]; 98.7% in assay [6] (setting [9]); 94.6% in assay [6] (setting [10]). The Her2 level in assay [2] is 116% (inactive). Further, in assay [6] (H69AR cells + 2 uM doxorubicin), the differential viability (reversal) is -4.04% (inactive). The inhibition is -4.87% (inactive) in assay [7] and -1.31% (inactive) in assay [8].
For `CCCn1nc(NS(=O)(=O)c2ccccc2)c2cc3ccccc3nc21`, the viability in assay [1] is 91.5%; in assay [3], 91.5% (inactive); in assay [4], 76.5% (inactive); in assay [5], 120% (inactive); in assay [6] (setting [9]) it was 94.9%; in assay [6] (setting [10]) it was 120%. The Her2 level in assay [2] was 94.5% (inactive). The differential viability (reversal) in assay [6] (H69AR cells + 2 uM doxorubicin) is 25% (inactive). Besides, the figures for the inhibition in assay [7] and in assay [8] were -1.84% (inactive) and 5.45% (inactive), respectively.
Take `NC(=O)COC(=O)CNC(=O)c1ccc(Cl)cc1`: the viability in assay [1] is 125%; in assay [3], 125% (inactive); in assay [4], 86.1% (inactive); in assay [5], 101% (inactive); in assay [6] (setting [9]), 84.7%; in assay [6] (setting [10]) it was 101%. For the same molecule, the Her2 level in assay [2] was 98% (inactive). Moreover, the differential viability (reversal) in assay [6] (H69AR cells + 2 uM doxorubicin) is 16.1% (inactive). For the same molecule, the figures for the inhibition in assay [7] and in assay [8] were -2.4% (inactive) and -0.81% (inactive), respectively.
With `C=CCn1c(Cc2cccs2)nnc1SCC(=O)Nc1ccc(OC)c(OC)c1`, the viability in assay [1] is 108%; in assay [3], 108% (inactive); in assay [4], 89.6% (inactive); in assay [5], 85.3% (inactive); in assay [6] (setting [9]), 90.3%; in assay [6] (setting [10]), 85.3%. In addition, the Her2 level in assay [2] was 109% (inactive). In addition, the differential viability (reversal) in assay [6] (H69AR cells + 2 uM doxorubicin) was -5.02% (inactive). The inhibition in assay [7] is -5.06% (inactive); in assay [8], 0% (inactive).
As to `CS(=O)(=O)c1ccc2nc(NC(=O)c3cccs3)sc2c1`, the viability in assay [1] is 99%; in assay [3], 99% (inactive); in assay [4], 64% (inactive); in assay [5], 45% (active); in assay [6] (setting [9]), 51.4%; in assay [6] (setting [10]), 45%. The Her2 level in assay [2] was 74.5% (inactive). The differential viability (reversal) in assay [6] (H69AR cells + 2 uM doxorubicin) is -6.37% (inactive). Also, the inhibition was -6.76% (inactive) in assay [7] and 2.95% (inactive) in assay [8].
On to `COC(=O)c1ccc(NC(=O)Cn2nnc3ccccc32)cc1`, for which the viability is 94% in assay [1]; 94% (inactive) in assay [3]; 109% (inactive) in assay [4]; 108% (inactive) in assay [5]; 90% in assay [6] (setting [9]); 108% in assay [6] (setting [10]). The Her2 level in assay [2] was 82.5% (inactive). Also, the differential viability (reversal) in assay [6] (H69AR cells + 2 uM doxorubicin) is 17.7% (inactive). Also, the values for the inhibition in assay [7] and in assay [8] were 0.13% (inactive) and 0% (inactive), respectively.
On to `Cc1cc(C(=O)NCCN2CCCCC2C)n(-c2ccccc2)n1` (stereo not given), for which the viability in assay [1] was 87.5%; in assay [3] it was 87.5% (inactive); in assay [4] it was 92.3% (inactive); in assay [5] it was 92.6% (inactive); in assay [6] (setting [9]) it was 89.1%; in assay [6] (setting [10]), 92.6%. For the same molecule, the Her2 level in assay [2] is 116% (inactive). The differential viability (reversal) in assay [6] (H69AR cells + 2 uM doxorubicin) was 3.49% (inactive). The inhibition in assay [7] is -2.8% (inactive); in assay [8], -3.77% (inactive).
As to `CC(=O)Nc1ccc(OC(=O)c2cccs2)cc1`, the viability in assay [1] was 101%; in assay [3] it was 101% (inactive); in assay [4], 103% (inactive); in assay [5], 87% (inactive); in assay [6] (setting [9]), 101%; in assay [6] (setting [10]) it was 87%. Besides, in assay [2], the Her2 level was 97% (inactive). Moreover, in assay [6] (H69AR cells + 2 uM doxorubicin), the differential viability (reversal) was -13.6% (inactive). Besides, the inhibition was -1.17% (inactive) in assay [7] and -4.59% (inactive) in assay [8].
Turning to `COc1ccc2nc(SCC(=O)NC(C)C)[nH]c2c1`, the viability was 104% in assay [1]; 104% (inactive) in assay [3]; 102% (inactive) in assay [4]; 96.4% (inactive) in assay [5]; 91.4% in assay [6] (setting [9]); 96.4% in assay [6] (setting [10]). Besides, the Her2 level in assay [2] was 106% (inactive). For the same molecule, the differential viability (reversal) in assay [6] (H69AR cells + 2 uM doxorubicin) was 4.97% (inactive). In addition, the inhibition was 3.25% (inactive) in assay [7] and -10.8% (inactive) in assay [8].
As to `c1ccc(CCNc2ccc3nncn3n2)cc1`, the viability in assay [1] was 82%; in assay [3] it was 82% (inactive); in assay [4], 95.6% (inactive); in assay [5], 86.5% (inactive); in assay [6] (setting [9]), 83%; in assay [6] (setting [10]) it was 86.5%. Further, in assay [2], the Her2 level is 89.5% (inactive). For the same molecule, the differential viability (reversal) in assay [6] (H69AR cells + 2 uM doxorubicin) was 3.48% (inactive). Further, the inhibition is -2.53% (inactive) in assay [7] and 0.98% (inactive) in assay [8].
As for `COc1cc(Cn2c(C(=O)O)cc3sccc32)cc(OC)c1OC`, the viability in assay [1] was 107%; in assay [3], 107% (inactive); in assay [4], 98.4% (inactive); in assay [5], 94.1% (inactive); in assay [6] (setting [9]), 91.7%; in assay [6] (setting [10]), 94.1%. In addition, the Her2 level in assay [2] was 102% (inactive). Further, the differential viability (reversal) in assay [6] (H69AR cells + 2 uM doxorubicin) was 2.41% (inactive). Also, the results for the inhibition in assay [7] and in assay [8] were -1.97% (inactive) and 6.56% (inactive), respectively.
With `c1cn(C23CC4CC(CC(C4)C2)C3)cn1`, the viability in assay [1] is 113%; in assay [3], 113% (inactive); in assay [4], 104% (inactive); in assay [5], 92.3% (inactive); in assay [6] (setting [9]), 84.1%; in assay [6] (setting [10]) it was 92.3%. Further, in assay [2], the Her2 level was 88% (inactive). Moreover, in assay [6] (H69AR cells + 2 uM doxorubicin), the differential viability (reversal) is 8.21% (inactive). Further, the figures for the inhibition in assay [7] and in assay [8] were -5.6% (inactive) and 1.94% (inactive), respectively.
Consider `Cc1ccc(C(C)n2cc(C(=O)NCCN3CCN(C)CC3)nn2)cc1` (stereo not given), for which the viability in assay [1] was 106%; in assay [3] it was 106% (inactive); in assay [4], 93.5% (inactive); in assay [5], 86.1% (inactive); in assay [6] (setting [9]) it was 91.1%; in assay [6] (setting [10]), 86.1%. Also, in assay [2], the Her2 level is 94% (inactive). Further, the differential viability (reversal) in assay [6] (H69AR cells + 2 uM doxorubicin) was -5% (inactive). Also, the inhibition is -2.21% (inactive) in assay [7] and -6.19% (inactive) in assay [8].
For the molecule `OCCNc1nc2ccc(Cl)cc2[nH]1`, the viability is 84% in assay [1]; 84% (inactive) in assay [3]; 108% (inactive) in assay [4]; 107% (inactive) in assay [5]; 97.9% in assay [6] (setting [9]); 107% in assay [6] (setting [10]). Moreover, in assay [2], the Her2 level is 100% (inactive). Also, the differential viability (reversal) in assay [6] (H69AR cells + 2 uM doxorubicin) was 9.03% (inactive). The inhibition in assay [7] was -6.89% (inactive); in assay [8], 5.08% (inactive).
For `COc1ccc(Cl)cc1C(=O)n1nc(C)cc1C`, the viability is 104% in assay [1]; 104% (inactive) in assay [3]; 93% (inactive) in assay [4]; 94.6% (inactive) in assay [5]; 93% in assay [6] (setting [9]); 94.6% in assay [6] (setting [10]). Further, the Her2 level in assay [2] is 112% (inactive). For the same molecule, the differential viability (reversal) in assay [6] (H69AR cells + 2 uM doxorubicin) was 1.56% (inactive). Further, the inhibition in assay [7] is 2.43% (inactive); in assay [8] it was 9.17% (inactive).
